Data from ChEMBL document CHEMBL4689842, “EUbOPEN Chemogenomics Library wave 1” (2021).

Test system: U2OS
Experiment: Multiplex assay against U2OS
Format: toxicity, cell-based
Details: human
In short: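 Values for tubulin, mitochondrial-mass and membrane-permeability phenotypes are per cents of cells with healthy nuclei. These cells were identified by CellPathfinder machine-learning gating of live cells that had been stained at seeding with Hoechst33342, BioTracker Green Microtubule Cytoskeleton Dye, MitoTracker Red and Annexin V Alexa Fluor 680 and imaged on a CQ1 microscope at 37°C and 5% CO2 after compound addition. The gating first set Hoechst high-intensity objects apart from normal cells, then split normal cells into healthy, pyknosed or fragmented nuclei, and pyknosed cells into mitotic or apoptotic.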

[1] = 12 h, 1 µM, compound concentration 1 uM, replicate 1
[2] = 12 h, 1 µM, compound concentration 1 uM, replicate 2
[3] = 12 h, 10 µM, compound concentration 10 uM, replicate 1
[4] = 12 h, 10 µM, compound concentration 10 uM, replicate 2
[5] = 24 h, 1 µM, compound concentration 1 uM, replicate 1
[6] = 24 h, 1 µM, compound concentration 1 uM, replicate 2
[7] = 24 h, 10 µM, compound concentration 10 uM, replicate 1
[8] = 24 h, 10 µM, compound concentration 10 uM, replicate 2
[9] = 48 h, 1 µM, compound concentration 1 uM, replicate 1
[10] = 48 h, 1 µM, compound concentration 1 uM, replicate 2
[11] = 48 h, 10 µM, compound concentration 10 uM, replicate 1
[12] = 48 h, 10 µM, compound concentration 10 uM, replicate 2

CCCn1c(=O)c2[nH]c(-c3cnn(Cc4cccc(C(F)(F)F)c4)c3)nc2n(CC)c1=O [GS 6201]
Population Apoptotic (%) [1]: 28% | Population Fragmented Nuclei (%) [1]: 8% | Population Healthy Nuclei (%) [1]: 78% | Population Hoechst High Intensity Objects (%) [1]: 9% | Population Membrane Permeable-Phenotype (%) [1]: 14% | Population Mitochondria Different-Phenotype (%) [1]: 5% | Population Mitotic Cells (%) [1]: 71% | Population Normal (%) [1]: 90% | Population Pyknosed Nuclei (%) [1]: 13% | Population Tubulin-Different-Phenotype (%) [1]: 14% | Total Cell Count [1]: 1120 | Population Apoptotic (%) [2]: 42% | Population Fragmented Nuclei (%) [2]: 4% | Population Healthy Nuclei (%) [2]: 88% | Population Hoechst High Intensity Objects (%) [2]: 2% | Population Membrane Permeable-Phenotype (%) [2]: 8% | Population Mitochondria Different-Phenotype (%) [2]: 9% | Population Mitotic Cells (%) [2]: 57% | Population Normal (%) [2]: 97% | Population Pyknosed Nuclei (%) [2]: 7% | Population Tubulin-Different-Phenotype (%) [2]: 28% | Total Cell Count [2]: 75 | Population Apoptotic (%) [3]: 35% | Population Fragmented Nuclei (%) [3]: 34% | Population Healthy Nuclei (%) [3]: 52% | Population Hoechst High Intensity Objects (%) [3]: 19% | Population Membrane Permeable-Phenotype (%) [3]: 51% | Population Mitochondria Different-Phenotype (%) [3]: 31% | Population Mitotic Cells (%) [3]: 64% | Population Normal (%) [3]: 80% | Population Pyknosed Nuclei (%) [3]: 12% | Population Tubulin-Different-Phenotype (%) [3]: 82% | Total Cell Count [3]: 118 | Population Apoptotic (%) [4]: 50% | Population Fragmented Nuclei (%) [4]: 17% | Population Healthy Nuclei (%) [4]: 77% | Population Hoechst High Intensity Objects (%) [4]: 5% | Population Membrane Permeable-Phenotype (%) [4]: 3% | Population Mitochondria Different-Phenotype (%) [4]: 20% | Population Mitotic Cells (%) [4]: 50% | Population Normal (%) [4]: 94% | Population Pyknosed Nuclei (%) [4]: 4% | Population Tubulin-Different-Phenotype (%) [4]: 10% | Total Cell Count [4]: 98 | Population Apoptotic (%) [5]: 27% | Population Fragmented Nuclei (%) [5]: 8% | Population Healthy Nuclei (%) [5]: 82% | Population Hoechst High Intensity Objects (%) [5]: 7% | Population Membrane Permeable-Phenotype (%) [5]: 7% | Population Mitochondria Different-Phenotype (%) [5]: 7% | Population Mitotic Cells (%) [5]: 72% | Population Normal (%) [5]: 92% | Population Pyknosed Nuclei (%) [5]: 8% | Population Tubulin-Different-Phenotype (%) [5]: 8% | Total Cell Count [5]: 2066 | Population Apoptotic (%) [6]: 50% | Population Fragmented Nuclei (%) [6]: 5% | Population Healthy Nuclei (%) [6]: 90% | Population Hoechst High Intensity Objects (%) [6]: 4% | Population Membrane Permeable-Phenotype (%) [6]: 2% | Population Mitochondria Different-Phenotype (%) [6]: 10% | Population Mitotic Cells (%) [6]: 50% | Population Normal (%) [6]: 95% | Population Pyknosed Nuclei (%) [6]: 4% | Population Tubulin-Different-Phenotype (%) [6]: 30% | Total Cell Count [6]: 81 | Population Apoptotic (%) [7]: 64% | Population Fragmented Nuclei (%) [7]: 44% | Population Healthy Nuclei (%) [7]: 41% | Population Hoechst High Intensity Objects (%) [7]: 16% | Population Membrane Permeable-Phenotype (%) [7]: 47% | Population Mitochondria Different-Phenotype (%) [7]: 31% | Population Mitotic Cells (%) [7]: 35% | Population Normal (%) [7]: 83% | Population Pyknosed Nuclei (%) [7]: 14% | Population Tubulin-Different-Phenotype (%) [7]: 58% | Total Cell Count [7]: 133 | Population Apoptotic (%) [8]: 50% | Population Fragmented Nuclei (%) [8]: 17% | Population Healthy Nuclei (%) [8]: 72% | Population Hoechst High Intensity Objects (%) [8]: 3% | Population Membrane Permeable-Phenotype (%) [8]: 5% | Population Mitochondria Different-Phenotype (%) [8]: 11% | Population Mitotic Cells (%) [8]: 50% | Population Normal (%) [8]: 96% | Population Pyknosed Nuclei (%) [8]: 10% | Population Tubulin-Different-Phenotype (%) [8]: 9% | Total Cell Count [8]: 139 | Population Apoptotic (%) [9]: 44% | Population Fragmented Nuclei (%) [9]: 8% | Population Healthy Nuclei (%) [9]: 82% | Population Hoechst High Intensity Objects (%) [9]: 1% | Population Membrane Permeable-Phenotype (%) [9]: 3% | Population Mitochondria Different-Phenotype (%) [9]: 11% | Population Mitotic Cells (%) [9]: 55% | Population Normal (%) [9]: 98% | Population Pyknosed Nuclei (%) [9]: 9% | Population Tubulin-Different-Phenotype (%) [9]: 7% | Total Cell Count [9]: 2377 | Population Apoptotic (%) [10]: 41% | Population Fragmented Nuclei (%) [10]: 2% | Population Healthy Nuclei (%) [10]: 91% | Population Membrane Permeable-Phenotype (%) [10]: 1% | Population Mitochondria Different-Phenotype (%) [10]: 13% | Population Mitotic Cells (%) [10]: 58% | Population Pyknosed Nuclei (%) [10]: 5% | Population Tubulin-Different-Phenotype (%) [10]: 35% | Total Cell Count [10]: 110 | Population Apoptotic (%) [11]: 67% | Population Fragmented Nuclei (%) [11]: 51% | Population Healthy Nuclei (%) [11]: 34% | Population Hoechst High Intensity Objects (%) [11]: 13% | Population Membrane Permeable-Phenotype (%) [11]: 50% | Population Mitochondria Different-Phenotype (%) [11]: 29% | Population Mitotic Cells (%) [11]: 32% | Population Normal (%) [11]: 86% | Population Pyknosed Nuclei (%) [11]: 13% | Population Tubulin-Different-Phenotype (%) [11]: 47% | Total Cell Count [11]: 198 | Population Apoptotic (%) [12]: 22% | Population Fragmented Nuclei (%) [12]: 12% | Population Healthy Nuclei (%) [12]: 80% | Population Hoechst High Intensity Objects (%) [12]: 2% | Population Membrane Permeable-Phenotype (%) [12]: 9% | Population Mitochondria Different-Phenotype (%) [12]: 13% | Population Mitotic Cells (%) [12]: 77% | Population Normal (%) [12]: 97% | Population Pyknosed Nuclei (%) [12]: 6% | Population Tubulin-Different-Phenotype (%) [12]: 13% | Total Cell Count [12]: 214
